Screening results (PubChem)
CAL PDZ FP-1 = inhibitors of human CAL PDZ peptide binding; purified CAL PDZ, TMR-peptide fluorescence polarization, 1 h; inhibition, % at 24.9 µM; actives 0.92% (n = 300,000); AID 602252;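 active means mean inhibition of at least 30% with at least half of replicates also reaching 30%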;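 further: 0% = DMSO neutral control and 100% = excess unlabeled competitor peptide PRC23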
ERp5 block = ERp5 (human) disulfide isomerase inhibition | ERp5 insulin aggregation, absorbance 650 nm, 90 min | inhibition, % at 9.99 µM | actives 0.05% (n = 350,000);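 active means mean replicate inhibition above about 25%, with every replicate also reaching it, limit read from the data, passing the limit was not always enough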
CAL PDZ FP-2 = human CAL PDZ-peptide interaction inhibition; actives 0.02% (n = 330,000); purified CAL PDZ, TMR-peptide fluorescence polarization, 1 h; inhibition, % at 20 µM; AID 504414;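 active means highest replicate inhibition of at least 40%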;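 further: plate controls were DMSO neutral control wells for no effect and unlabeled competitor peptide control wells for full effect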
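Material: tagged CAL PDZ domain; buffer or medium: 25 mM sodium phosphate pH 7.4, 150 mM NaCl, TCEP, IgG, Thesit; compound dosing: single point, 20 µM; schedule: 1 h incubation at room temperature before polarization reading; measured by: FP readout, S and P plane fluorescence; read-out basis: percent inhibition from loss of millipolarization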
RAD52 anneal inh = RAD52 (human) annealing inhibition | recombinant RAD52 DNA annealing, FRET fluorescence | actives 0.46% (n = 360,000) | inhibition, % at 18.7 µM;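 active means every replicate showing at least 50% inhibition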
RAD54 inh = RAD54 (human) branch migration inhibition. Q92698. RAD54 Holliday junction branch migration, FAM/BHQ fluorescence. inhibition, % at 10.4 µM. actives 0.14% (n = 360,000);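 active means mean normalized replicate activity at least 40 and at least half of replicates scoring 40 or more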;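 further: 0% = median of neutral control wells and 100% = median of positive control wells; inhibitors cause a drop in the FAM fluorescence signal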
PDI inh = inhibitors of human protein disulfide isomerase | inhibition, % at 10 µM | PDI insulin aggregation turbidity, A650, 90 min | actives 0.052% (n = 350,000);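 active means mean inhibition across replicates of 30% or more, whatever share of single replicates reach that level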
Target sequence (P07237 whole entry, looked up): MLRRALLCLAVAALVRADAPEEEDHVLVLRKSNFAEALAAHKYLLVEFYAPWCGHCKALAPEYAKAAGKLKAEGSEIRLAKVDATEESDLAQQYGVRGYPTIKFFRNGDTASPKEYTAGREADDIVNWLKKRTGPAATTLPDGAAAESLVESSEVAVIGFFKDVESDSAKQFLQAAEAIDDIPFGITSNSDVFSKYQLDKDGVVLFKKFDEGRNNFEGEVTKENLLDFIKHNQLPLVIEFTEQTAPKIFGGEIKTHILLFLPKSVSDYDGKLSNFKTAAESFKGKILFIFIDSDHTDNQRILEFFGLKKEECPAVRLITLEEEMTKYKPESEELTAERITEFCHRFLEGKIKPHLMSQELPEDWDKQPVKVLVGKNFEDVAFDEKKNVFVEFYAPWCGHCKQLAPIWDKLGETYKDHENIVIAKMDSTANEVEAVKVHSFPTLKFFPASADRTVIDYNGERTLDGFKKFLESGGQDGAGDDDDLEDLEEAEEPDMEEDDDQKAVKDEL
The depositor's hits bear a star; . = no result given; + = active, no number; ! = not confirmed by another sample. Hits are enriched below; roughly 1% of the tested compounds scored in any of these assays.

SMILES	CAL PDZ FP-1	ERp5 block	CAL PDZ FP-2	RAD52 anneal inh	RAD54 inh	PDI inh
O=C(C[C@H]1CC[C@@H]2[C@H](COC[C@H](O)CN2CCc2ccccc2)O1)N1CCC(Cc2ccccc2)CC1	.	-0.6	.	7.8	-1.6	.
O=C(C[C@H]1C[C@@H]2c3cc(NC(=O)CC4CC4)ccc3O[C@@H]2[C@H](CO)O1)NCc1ccc(-c2ccccc2)cc1	.	-5.9	.	6.2	8.2	.
COc1ccc2c3c([nH]c2c1)[C@H](CO)N(C(=O)C1CCOCC1)CC31CCN(Cc2nccs2)CC1	.	83.6*	.	10.6	.	.
O=C1CN(O)C=C2N=c3ccccc3=C2N1c1ccc([N+](=O)[O-])cc1	76.6*	1.1	-1.5	-19.0	-19.4	11.0
COc1ccc(Cl)cc1Nc1nc(N)c2ccccc2n1	0.3	-0.1	1.3	23.4	20.4	4.5
COc1ccc(-c2cn(CC[C@H]3CC[C@H](NC(=O)Cc4ccccn4)[C@@H](CO)O3)nn2)cc1	.	-8.1	.	-23.2	6.2	.
CCOC(=O)c1ccc(S(=O)(=O)N2CCNCC2)cc1	.	.	-1.2	.	7.5	10.5
COc1ccccc1NC(=O)CN1CCC(c2nc3ccc(C)cc3[nH]2)CC1	93.1*	11.2	-0.9	-1.5	1.8	3.6
CS(=O)(=O)Oc1ccc(Br)c2cccnc12	74.3*	2.4	-1.0	-3.9	-6.4	-0.7
COc1ccc(C)cc1NC(=O)Nc1ccc(Br)cn1	46.4*	.	-0.3	.	6.7	-1.5
Fc1cccc(CN2[C@@H]3CNC[C@H]2C3c2ccc(-c3ccncc3)cc2)c1 (some centres undefined)	.	9.3	.	65.2*!	.	.
O=C(NCCCc1ccncc1)C1CCC(=O)N(Cc2ccc(Cl)cc2)C1 (centres undefined)	71.9*	4.4	-0.4	-2.4	6.3	4.9
O=C(c1c(O)cc(O)cc1O)C1c2c(cc(O)c3c2O[C@H](c2ccc(O)cc2)[C@@H](O)C3)OC1c1ccc(O)cc1 (some centres undefined)	0.4	-1.1	-1.0	-34.1	9.2	53.1*
O=C(NC1CCCC1)C(c1ccncc1)N(CC1CCCO1)C(=O)Cn1nnc(-c2cccs2)n1 (centres undefined)	31.8*	.	0.2	.	7.0	15.2
Cc1cc(C)c2c(N)c3ccccc3nc2n1	0.3	.	-2.2	.	100.2*	-5.7
Cc1nc2c3cc(Cl)ccc3n(CCN3CCOCC3)c2s1	46.9*	6.8	-0.1	-4.6	.	9.3
COc1ccc(S(=O)(=O)N2CC(C(=O)O)Oc3ccc(CC(=O)O)cc32)cc1 (centres undefined)	37.9*	.	0.6	.	-1.4	-1.4
CN1CCCCN2[C@H](CO)[C@@H](c3ccc(/C=C/c4ccccc4)cc3)[C@H]2C1	.	-1.7	.	53.2*	7.9	.
COc1ccc(S(=O)(=O)N(C)C[C@@H]2OCCCC[C@H](C)Oc3ccc(NC(=O)Nc4ccccc4)cc3C(=O)N([C@H](C)CO)C[C@@H]2C)cc1	.	.	.	.	3.3	.
COc1cccc(CC(=O)NNC(=O)CN(C)S(=O)(=O)c2ccc(C)cc2)c1	-4.5	27.4*	-1.5	-2.1	6.8	4.9
CC(C)Cn1c(N)c(C(=O)COC(=O)c2cc(F)cc(F)c2)c(=O)n(C)c1=O	35.6*	-7.8	-2.7	-28.1	.	2.9
COc1cc(-c2nnc(SCC(=O)O)n2-c2ccccc2)cc(OC)c1OC	68.9*	4.3	.	-6.1	2.9	-3.7
O=C(NCc1ccccn1)[C@@H]1[C@@H](CO)[C@@H]2Cn3c(cccc3=O)[C@H]1N2CC1CCCCC1	.	1.2	.	57.3*	11.4	.
CCn1nnc(NC(=O)Cc2ccc(Cl)cc2)n1	102.3*	6.9	-0.7	-0.8	.	-1.0
CN1CCN(C(=O)CC2C(=O)NCCN2Cc2ccc(-c3ccccc3)cc2)CC1 (centres undefined)	71.3*	3.9	-0.7	-8.8	.	3.4
SMILES	CAL PDZ FP-1	ERp5 block	CAL PDZ FP-2	RAD52 anneal inh	RAD54 inh	PDI inh
O=C(C[C@@H]1CC[C@H]2[C@@H](COC[C@H](O)CN2CCC(F)(F)F)O1)NCC1CCCCC1	.	.	.	.	-2.1	.
C[C@H]1CN([C@@H](C)CO)C(=O)c2cc(NS(=O)(=O)c3ccc(F)cc3)ccc2O[C@H]1CN(C)Cc1ccccc1	.	1.2	.	14.8	-7.1	.
O=S(=O)(N[C@H]1CC[C@H](CCn2cc(C3(O)CCCC3)nn2)O[C@@H]1CO)c1ccccc1	.	-0.6	.	-9.2	3.2	.
O=C(/C=C/c1ccc(N2CCCCC2)c([N+](=O)[O-])c1)c1ccc(O)cc1	-2.6	-1.1	-2.5	-12.2	-4.0	84.7*
Cc1ccc(C(=O)CCC(=O)NC2CCCC(C)C2C)cc1 (centres undefined)	90.5*	6.9	-1.6	-1.4	6.9	8.3
COc1cccc(CSc2nnc(-c3ccncc3)n2C)c1	40.0*	3.1	-0.1	0.8	7.9	2.9
CCCN1C[C@@H](C)[C@@H](OC)CN(C)C(=O)c2cc(NC(=O)c3cnccn3)ccc2OC[C@@H]1C	.	-0.7	.	-17.2	1.5	.
C=CCNc1nc(N)c([N+](=O)[O-])c(Nc2ccccc2OC)n1	-2.9	3.2	2.4	-6.2	1.7	-1.5
C[C@H]1CN([C@@H](C)CO)C(=O)c2c(c3ccccc3n2C)-c2ccccc2CO[C@H]1CN(C)S(=O)(=O)c1ccccc1C#N	.	1.4	.	7.9	0.6	.
OC1CCCN(Cc2cccc3ccccc23)C1 (centres undefined)	0.1	.	-0.1	.	-1.1	16.6
CCN(CC)S(=O)(=O)c1ccc(N2CC(C(=O)NCCC3=CCCCC3)CC2=O)cc1 (centres undefined)	45.2*	4.8	-1.6	-14.6	-7.5	1.5
COc1cccc(S(=O)(=O)Nc2ccc3c(c2)C(=O)N(C)C[C@H](OC)[C@H](C)CN(C(=O)Cc2cccnc2)[C@H](C)CO3)c1	.	-2.0	.	-1.3	-4.6	.
C[C@@H]1CN([C@H](C)CO)C(=O)c2cc(NC(=O)CCC(F)(F)F)ccc2O[C@H]1CN(C)S(=O)(=O)c1cn(C)cn1	.	1.1	.	6.5	18.4	.
Cc1onc(-c2c(Cl)cccc2Cl)c1C(O)c1ccccc1 (centres undefined)	45.7*	1.7	.	-6.4	-0.9	1.3
Cc1nc2c(ncn2-c2ccccc2)c(=O)n1NC(=O)CN1CCOCC1	-2.7	-3.4	-0.2	-1.8	.	2.1
C/C(=N\OC(=O)c1cccc(C(F)(F)F)c1)c1sc(-c2ccccc2)nc1C	51.5*	.	-0.6	.	-14.4	7.1
O=C(Nc1ccccc1F)N1CCCCN2[C@H](CO)[C@@H](c3ccc(C4=CCCCC4)cc3)[C@H]2C1	.	-2.8	.	55.8*	-11.1	.
C[C@@H]1CN([C@@H](C)CO)C(=O)c2ccccc2-c2ccccc2CO[C@H]1CN(C)S(=O)(=O)c1ccc(F)cc1	.	6.6	.	2.5	4.6	.
